From ChEMBL document CHEMBL1145518, “Potent immune-modulating and anticancer effects of NKT cell stimulatory glycolipids” (2007)
The source made the active and inactive calls. The calls are words filed in the database; no cut-off is given here.

Experiments:
[1] = Induction of IL15 secretion in human CD161+ CD3+ NKT cells at 10 ug/ml after 18 hrs relative to basal level; assay type: functional
Method in brief: (§1)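 Human Vα24i NKT cell lines were expanded for 10 days on irradiated (3,000 rad) autologous immature DCs with 10 units/ml IL-2. The cells (1 × 10^5) were cocultured with 5 × 10^4 irradiated immature CD14+ DCs plus glycolipid at 10 μg/ml. Supernatants were collected at 18 h and read on a 22-plex Luminex bead panel. Triplicates, mean ± SD.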

Mus musculus [2] = assay: Induction of IFN-gamma secretion in BALB/c mouse serum at 2 ug, iv after 18 hrs relative to control; assay type: functional
Method in brief: (§2)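 BALB/c mice received an i.v. injection of 100 μl of glycolipid diluted to 20 μg/ml in saline from DMSO stock, with 1% DMSO as vehicle. Serum cytokines/chemokines were measured at 2 and 18 h after injection.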

[3] = Induction of RANTES secretion in human CD161+ CD3+ NKT cells at 10 ug/ml after 18 hrs relative to basal level; assay type: functional; method in brief: as §1
[4] = Induction of MCP1 secretion in human CD161+ CD3+ NKT cells at 10 ug/ml after 18 hrs relative to basal level; assay type: functional; method in brief: as §1
Mus musculus [5] = assay: Induction of KC secretion in BALB/c mouse serum at 2 ug, iv after 2 hrs relative to control; assay type: functional; method in brief: as §2
Mus musculus [6] = assay: Induction of IL4 secretion in BALB/c mouse serum at 2 ug, iv after 2 hrs relative to control; assay type: functional; method in brief: as §2
Mus musculus [7] = assay: Induction of IL12p40 secretion in BALB/c mouse serum at 2 ug, iv after 18 hrs relative to control; assay type: functional; method in brief: as §2
[8] = Induction of IL8 secretion in human CD161+ CD3+ NKT cells at 10 ug/ml after 18 hrs relative to basal level; assay type: functional; method in brief: as §1
Mus musculus [9] = assay: Induction of MIPbeta secretion in BALB/c mouse serum at 2 ug, iv after 2 hrs relative to control; assay type: functional; method in brief: as §2
Mus musculus [10] = assay: Induction of IL3 secretion in BALB/c mouse serum at 2 ug, iv after 2 hrs relative to control; assay type: functional; method in brief: as §2
Mus musculus [11] = assay: Induction of IL2 secretion in BALB/c mouse serum at 2 ug, iv after 2 hrs relative to control; assay type: functional; method in brief: as §2
[12] = Induction of GM-CSF secretion in human CD161+ CD3+ NKT cells at 10 ug/ml after 18 hrs relative to basal level; assay type: functional; method in brief: as §1
Mus musculus [13] = assay: Activation of B cells in BALB/c mouse at 2 ug, iv after 72 hrs by flow cytometry; assay type: functional, organism-based
Mus musculus [14] = assay: Increase in CD8/CD4 T cell ratio in BALB/c mouse at 2 ug, iv after 72 hrs by flow cytometry; assay type: functional, organism-based
[15] = Induction of IL12p70 secretion in human CD161+ CD3+ NKT cells at 10 ug/ml after 18 hrs relative to basal level; assay type: functional; method in brief: as §1
Mus musculus [16] = assay: Induction of GM-CSF secretion in BALB/c mouse serum at 2 ug, iv after 2 hrs relative to control; assay type: functional; method in brief: as §2
Mus musculus [17] = assay: Induction of IL6 secretion in BALB/c mouse serum at 2 ug, iv after 2 hrs relative to control; assay type: functional; method in brief: as §2
Mus musculus [18] = assay: Induction of IL13 secretion in BALB/c mouse serum at 2 ug, iv after 2 hrs relative to control; assay type: functional; method in brief: as §2
Mus musculus [19] = assay: Induction of TNFalpha secretion in BALB/c mouse serum at 2 ug, iv after 18 hrs relative to control; assay type: functional; method in brief: as §2
[20] = Induction of MIPalpha secretion in human CD161+ CD3+ NKT cells at 10 ug/ml after 18 hrs relative to basal level; assay type: functional; method in brief: as §1
[21] = Induction of IL10 secretion in human CD161+ CD3+ NKT cells at 10 ug/ml after 18 hrs relative to basal level; assay type: functional; method in brief: as §1
[22] = Induction of IFN-gamma secretion in human CD161+ CD3+ NKT cells at 10 ug/ml after 18 hrs relative to basal level; assay type: functional; method in brief: as §1
[23] = Induction of IL2 secretion in human CD161+ CD3+ NKT cells at 10 ug/ml after 18 hrs relative to basal level; assay type: functional; method in brief: as §1
Mus musculus [24] = assay: Induction of IL1-beta secretion in BALB/c mouse serum at 2 ug, iv after 18 hrs relative to control; assay type: functional; method in brief: as §2
[25] = Induction of TNFalpha secretion in human CD161+ CD3+ NKT cells at 10 ug/ml after 18 hrs relative to basal level; assay type: functional; method in brief: as §1
Mus musculus [26] = assay: Induction of IL10 secretion in BALB/c mouse serum at 2 ug, iv after 18 hrs relative to control; assay type: functional; method in brief: as §2
[27] = Induction of IL3 secretion in human CD161+ CD3+ NKT cells at 10 ug/ml after 18 hrs relative to basal level; assay type: functional; method in brief: as §1
[28] = Induction of IL4 secretion in human CD161+ CD3+ NKT cells at 10 ug/ml after 18 hrs relative to basal level; assay type: functional; method in brief: as §1
Mus musculus [29] = assay: Induction of IL12p70 secretion in BALB/c mouse serum at 2 ug, iv after 18 hrs relative to control; assay type: functional; method in brief: as §2
NKT = assay: Stimulation of cell expansion of human invariant CD161+/ Valpha24+/ CD56+/ CD3+ NKT cells by flow cytometry method; assay type: functional, cell-based
Method in brief: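 CD56+ NK/NKT mixtures (2 × 10^6) were isolated from human leukopaks with anti-CD56 microbeads. They were cocultured with 4 × 10^5 autologous immature CD14+ DCs pulsed with glycolipid at 3 μg/ml, or with 0.3% DMSO, on day 2 for 18 h. Suspension cells were then transferred and kept in 100 units/ml IL-2 with fresh medium every 3 days. On day 9, CD161+/Vα24TCR+ cells were gated by flow cytometry and total Vα24i NKT cells counted. Triplicates, mean ± SD.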

[30] = Induction of IL13 secretion in human CD161+ CD3+ NKT cells at 10 ug/ml after 18 hrs relative to basal level; assay type: functional; method in brief: as §1
[31] = Induction of IL6 secretion in human CD161+ CD3+ NKT cells at 10 ug/ml after 18 hrs relative to basal level; assay type: functional; method in brief: as §1
[32] = Induction of IL12p40 secretion in human CD161+ CD3+ NKT cells at 10 ug/ml after 18 hrs relative to basal level; assay type: functional; method in brief: as §1
Mus musculus [33] = assay: Induction of RANTES secretion in BALB/c mouse serum at 2 ug, iv after 2 hrs relative to control; assay type: functional; method in brief: as §2
Mus musculus [34] = assay: Induction of MCP1 secretion in BALB/c mouse serum at 2 ug, iv after 2 hrs relative to control; assay type: functional; method in brief: as §2
dendritic [35] = assay: Activation of TCR in human immature dendritic cells assessed as increase in CREB phosphorylation; assay type: cell-based
Method in brief: (§3)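 Human HeLa, HeLa-CD1d or autologous immature DCs were loaded with glycolipid at 10 μg/ml, or DMSO, for 2 h. Then 3 × 10^5 naïve CD161+/CD3+ NKT cells were added; these were bead-isolated and kept in 100 units/ml IL-2. After 5–10 min the cells were washed and lysed at 4°C. Phospho-CD3ε, ERK1/2 (Thr-185/Tyr-187) and CREB (Ser-133) were read by Luminex bead assay as median fluorescence normalized to total protein, expressed as fold over 1% DMSO.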

HeLa [36] = assay: Activation of TCR in human HeLa cells overexpressing CD1d assessed as increase in ERK1/2 phosphorylation; assay type: cell-based; method in brief: as §3
dendritic [37] = assay: Activation of TCR in human immature dendritic cells assessed as increase in CD3epsilon phosphorylation; assay type: cell-based; method in brief: as §3
dendritic [38] = assay: Activation of TCR in human immature dendritic cells assessed as increase in ERK1/2 phosphorylation; assay type: cell-based; method in brief: as §3
HeLa [39] = assay: Activation of TCR in human HeLa cells overexpressing CD1d assessed as increase in CD3epsilon phosphorylation; assay type: cell-based; method in brief: as §3
HeLa [40] = assay: Activation of TCR in human HeLa cells overexpressing CD1d assessed as increase in CREB phosphorylation; assay type: cell-based; method in brief: as §3

Row | SMILES | Activity [1] | Activity [3] | Activity [4] | Activity [8] | Activity [12] | Activity [15] | Activity [20] | Activity [21] | Activity [22] | Activity [23] | Activity [25] | Activity [27] | Activity [28] | Activity [30] | Activity [31] | Activity [32] | also measured
1 | CCCCCCCCCCCCCC[C@@H](O)[C@@H](O)[C@H](CO[C@H]1O[C@H](CO)[C@H](O)[C@H](O)[C@H]1O)NC(=O)CCCCCCCCCCCCC | 2.4 | 2 | 1.4 | 2.2 | 3 | 1.6 | 3.5 | 1.9 | 2.7 | 1.8 | 3 | 1.7 | 2.8 | 1.9 | 1.9 | 1.7 | Activity (Mus musculus [2]): 43.8; Activity (Mus musculus [5]): 3.9; Activity (Mus musculus [6]): 26.2; Activity (Mus musculus [7]): 0.9; Activity (Mus musculus [9]): 1.5; Activity (Mus musculus [10]): 1.5; Activity (Mus musculus [11]): 14; Activity (Mus musculus [13]): Active; Activity (Mus musculus [14]): Active; Activity (Mus musculus [16]): 1.6; Activity (Mus musculus [17]): 1.5; Activity (Mus musculus [18]): 0.9; Activity (Mus musculus [19]): 2; Activity (Mus musculus [24]): 2.4; Activity (Mus musculus [26]): 5.4; Activity (Mus musculus [29]): 3.5; Activity (NKT): Active; Activity (Mus musculus [33]): 0.9; Activity (Mus musculus [34]): 2.6
2 | CCCCCCCCCCCCCCCCCCCCCCCCCC(=O)N[C@@H](CO[C@H]1O[C@H](CO)[C@H](O)[C@H](O)[C@H]1O)[C@H](O)[C@H](O)CCCCC | 2.1 | 1.8 | 1.3 | 1.6 | 4.7 | 1 | 2.7 | 1.5 | 1.9 | 1.5 | 2.2 | 1.4 | 2.7 | 1.8 | 1.8 | 1.4 | Activity (dendritic [35]): 49; Activity (HeLa [36]): 3.3; Activity (dendritic [37]): 12; Activity (dendritic [38]): 18.6; Activity (HeLa [39]): 5.9; Activity (HeLa [40]): 20
